According to ChEMBL document CHEMBL1828601, “Small molecule peptidomimetic inhibitors of importin α/β mediated nuclear transport” (Bioorg Med Chem, 2010):
Activity calls are given as the source filed them. The rule behind the calls is not given here.

tested on: FGM; assay: Inhibition of importin alpha/beta-mediated nuclear transportation of Alexa555-BSA-NLS in human FGM cell nucleus at 500 uM after 30 mins by fluorescence microscopy; format: cell-based

Which inhibition does the source give for `N[C@@H](Cc1ccc(Cl)cc1)C(=O)Nc1ccc(C(=O)N[C@@H](CCc2ccccc2)C(=O)O)cc1OCc1ccc(Cl)cc1` here?
The inhibition was “inactive”.

Which inhibition does the source give for `NC(=O)C[C@H](N)C(=O)N1C[C@@H](C(=O)NCCc2c[nH]cn2)[C@H](C(=O)NCCc2c[nH]c3ccccc23)C1` here?
The inhibition was “inactive”.

How did the inhibition turn out when `NC(=O)C[C@H](N)C(=O)Nc1ccc(C(=O)N[C@@H](CCc2ccccc2)C(=O)O)cc1OCc1ccccc1` was run?
The inhibition was “inactive”.

Which inhibition does the source give for `CC(C)[C@H](N)C(=O)N1C[C@@H](C(=O)NCCCCN)[C@H](C(=O)NCCc2ccc3ccccc3c2)C1` here?
Its inhibition is “inactive”.

With `N[C@@H](Cc1ccc(Cl)cc1)C(=O)Nc1ccc(C(=O)N[C@@H](CCc2ccccc2)C(=O)O)cc1OCc1ccccc1` as the molecule, how does the inhibition read?
The inhibition was “inactive”.

With `N[C@@H](CCc1ccccc1)C(=O)Nc1ccc(C(=O)N[C@@H](CCc2ccccc2)C(=O)O)cc1OCc1ccccc1` as the molecule, how does the inhibition read?
Its inhibition is “Active”.

How did the inhibition turn out when `N[C@@H](Cc1c[nH]c2ccccc12)C(=O)N1C[C@@H](C(=O)NCCc2c[nH]cn2)[C@H](C(=O)NCCc2c[nH]c3ccccc23)C1` was run?
Its inhibition is “Active”.

`COc1ccc(C[C@H](N)C(=O)Nc2ccc(C(=O)N[C@@H](CCc3ccccc3)C(=O)O)cc2OCc2ccccc2)cc1` was tested. Which inhibition did it give?
The inhibition was “inactive”.

For `N[C@@H](CO)C(=O)Nc1ccc(C(=O)N[C@@H](CCc2ccccc2)C(=O)O)cc1OCc1ccccc1`, which inhibition is on record?
The inhibition was “Active”.

For `NC(=O)C[C@H](N)C(=O)N1C[C@@H](C(=O)NCCc2c[nH]c3ccccc23)[C@H](C(=O)NCCc2c[nH]c3ccccc23)C1`, which inhibition is on record?
Its inhibition is “inactive”.

Which inhibition does the source give for `CC(C)COc1cc(C(=O)N[C@@H](Cc2ccc3ccccc3c2)C(=O)O)ccc1NC(=O)[C@@H](N)Cc1c[nH]cn1` here?
The inhibition was “inactive”.

`N[C@@H](CO)C(=O)N1C[C@@H](C(=O)NCCc2c[nH]c3ccccc23)[C@H](C(=O)NCCc2c[nH]c3ccccc23)C1` was tested. Which inhibition did it give?
The inhibition was “inactive”.

Which inhibition does the source give for `N[C@@H](CCc1ccccc1)C(=O)N1C[C@@H](C(=O)NCCc2c[nH]c3ccccc23)[C@H](C(=O)NCCc2c[nH]c3ccccc23)C1` here?
Its inhibition is “inactive”.

How did the inhibition turn out when `N[C@@H](Cc1cnc[nH]1)C(=O)N1C[C@@H](C(=O)NCCc2c[nH]c3ccccc23)[C@H](C(=O)NCCc2c[nH]c3ccccc23)C1` was run?
Its inhibition is “inactive”.

For `CC(C)COc1cc(C(=O)N[C@@H](Cc2ccc3ccccc3c2)C(=O)O)ccc1NC(=O)[C@@H](N)[C@@H](C)O`, which inhibition is on record?
The inhibition was “inactive”.

For `C[C@H](N)C(=O)N1C[C@@H](C(=O)NCCc2c[nH]c3ccccc23)[C@H](C(=O)NCCc2c[nH]c3ccccc23)C1`, which inhibition is on record?
Its inhibition is “inactive”.

For `CC(C)COc1cc(C(=O)N[C@@H](Cc2ccc3ccccc3c2)C(=O)O)ccc1NC(=O)[C@@H](N)Cc1ccc2ccccc2c1`, which inhibition is on record?
The inhibition was “inactive”.

`CC(C)C[C@H](N)C(=O)N1C[C@@H](C(=O)NCCc2c[nH]c3ccccc23)[C@H](C(=O)NCCc2c[nH]c3ccccc23)C1` was tested. Which inhibition did it give?
The inhibition was “inactive”.

For `CC(C)COc1cc(C(=O)N[C@@H](Cc2ccc3ccccc3c2)C(=O)O)ccc1NC(=O)[C@@H](N)CO`, which inhibition is on record?
Its inhibition is “inactive”.

With `N[C@@H](Cc1ccccc1)C(=O)Nc1ccc(C(=O)N[C@@H](CCc2ccccc2)C(=O)O)cc1OCc1ccccc1` as the molecule, how does the inhibition read?
The inhibition was “Active”.

For `N[C@@H](Cc1c[nH]c2ccccc12)C(=O)N1C[C@@H](C(=O)NCCc2c[nH]c3ccccc23)[C@H](C(=O)NCCc2c[nH]c3ccccc23)C1`, which inhibition is on record?
The inhibition was “inactive”.

How did the inhibition turn out when `CC[C@H](N)C(=O)Nc1ccc(C(=O)N[C@@H](Cc2ccc3ccccc3c2)C(=O)O)cc1OCC(C)C` was run?
The inhibition was “inactive”.

For `C[C@H](N)C(=O)Nc1ccc(C(=O)N[C@@H](CCc2ccccc2)C(=O)O)cc1OCc1ccccc1`, which inhibition is on record?
Its inhibition is “inactive”.

With `CSCC[C@H](N)C(=O)N1C[C@@H](C(=O)NCCc2c[nH]c3ccccc23)[C@H](C(=O)NCCc2c[nH]c3ccccc23)C1` as the molecule, how does the inhibition read?
Its inhibition is “inactive”.

`NCCCC[C@H](N)C(=O)N1C[C@@H](C(=O)NCCc2c[nH]c3ccccc23)[C@H](C(=O)NCCc2c[nH]c3ccccc23)C1` was tested. Which inhibition did it give?
The inhibition was “Active”.

With `CC(C)COc1cc(C(=O)N[C@@H](Cc2ccc3ccccc3c2)C(=O)O)ccc1NC(=O)[C@@H](N)CCc1ccccc1` as the molecule, how does the inhibition read?
The inhibition was “inactive”.

`N[C@@H](Cc1ccc(O)cc1)C(=O)N1C[C@@H](C(=O)NCCc2c[nH]c3ccccc23)[C@H](C(=O)NCCc2c[nH]c3ccccc23)C1` was tested. Which inhibition did it give?
The inhibition was “inactive”.

How did the inhibition turn out when `NCCCC[C@H](N)C(=O)Nc1ccc(C(=O)N[C@@H](CCc2ccccc2)C(=O)O)cc1OCc1ccccc1` was run?
Its inhibition is “Active”.

`CC(C)C[C@H](N)C(=O)Nc1ccc(C(=O)N[C@@H](CCc2ccccc2)C(=O)O)cc1OCc1ccccc1` was tested. Which inhibition did it give?
The inhibition was “Active”.

For `CC(C)COc1cc(C(=O)N[C@@H](Cc2ccc3ccccc3c2)C(=O)O)ccc1NC(=O)[C@@H](N)Cc1c[nH]c2ccccc12`, which inhibition is on record?
The inhibition was “inactive”.

For `COc1ccc(C[C@H](N)C(=O)N2C[C@@H](C(=O)NCCc3c[nH]c4ccccc34)[C@H](C(=O)NCCc3c[nH]c4ccccc34)C2)cc1`, which inhibition is on record?
Its inhibition is “inactive”.

For `N[C@@H](CCc1ccc(O)cc1)C(=O)N1C[C@@H](C(=O)NCCc2c[nH]c3ccccc23)[C@H](C(=O)NCCc2c[nH]c3ccccc23)C1`, which inhibition is on record?
The inhibition was “inactive”.

For `CC(C)COc1cc(C(=O)N[C@@H](Cc2ccc3ccccc3c2)C(=O)O)ccc1NC(=O)[C@@H](N)CC(C)C`, which inhibition is on record?
Its inhibition is “inactive”.

How did the inhibition turn out when `CSCC[C@H](N)C(=O)Nc1ccc(C(=O)N[C@@H](CCc2ccccc2)C(=O)O)cc1OCc1ccccc1` was run?
The inhibition was “Active”.

`N[C@@H](Cc1ccc(O)cc1)C(=O)Nc1ccc(C(=O)N[C@@H](CCc2ccccc2)C(=O)O)cc1OCc1ccccc1` was tested. Which inhibition did it give?
Its inhibition is “Active”.

`CC[C@H](C)[C@H](N)C(=O)N1C[C@@H](C(=O)NCCc2c[nH]c3ccccc23)[C@H](C(=O)NCCc2c[nH]c3ccccc23)C1` was tested. Which inhibition did it give?
The inhibition was “inactive”.

Which inhibition does the source give for `CC[C@H](C)[C@H](N)C(=O)Nc1ccc(C(=O)N[C@@H](Cc2ccc3ccccc3c2)C(=O)O)cc1OCC(C)C` here?
Its inhibition is “inactive”.

How did the inhibition turn out when `CC[C@H](N)C(=O)Nc1ccc(C(=O)N[C@@H](CCc2ccccc2)C(=O)O)cc1OCc1ccccc1` was run?
The inhibition was “Active”.

For `CC(C)COc1cc(C(=O)N[C@@H](Cc2ccc3ccccc3c2)C(=O)O)ccc1NC(=O)[C@@H](N)CCCCN`, which inhibition is on record?
Its inhibition is “inactive”.

For `N[C@@H](Cc1ccc2ccccc2c1)C(=O)Nc1ccc(C(=O)N[C@@H](CCc2ccccc2)C(=O)O)cc1OCc1ccccc1`, which inhibition is on record?
Its inhibition is “inactive”.

With `CC(C)COc1cc(C(=O)N[C@@H](Cc2ccc3ccccc3c2)C(=O)O)ccc1NC(=O)[C@H](C)N` as the molecule, how does the inhibition read?
Its inhibition is “Active”.

Which inhibition does the source give for `N[C@@H](Cc1ccccc1)C(=O)N1C[C@@H](C(=O)NCCc2c[nH]c3ccccc23)[C@H](C(=O)NCCc2c[nH]c3ccccc23)C1` here?
The inhibition was “inactive”.

`CC(C)COc1cc(C(=O)N[C@@H](Cc2ccc3ccccc3c2)C(=O)O)ccc1NC(=O)[C@@H](N)CC(N)=O` was tested. Which inhibition did it give?
The inhibition was “inactive”.

For `CC(C)COc1cc(C(=O)N[C@@H](Cc2ccc3ccccc3c2)C(=O)O)ccc1NC(=O)[C@@H](N)Cc1ccccc1`, which inhibition is on record?
The inhibition was “Active”.

For `CC(C)[C@H](N)C(=O)N1C[C@@H](C(=O)NCCc2c[nH]c3ccccc23)[C@H](C(=O)NCCc2c[nH]c3ccccc23)C1`, which inhibition is on record?
The inhibition was “inactive”.

With `N[C@@H](Cc1c[nH]c2ccccc12)C(=O)Nc1ccc(C(=O)N[C@@H](CCc2ccccc2)C(=O)O)cc1OCc1ccccc1` as the molecule, how does the inhibition read?
The inhibition was “inactive”.

`CC(C)COc1cc(C(=O)N[C@@H](Cc2ccc3ccccc3c2)C(=O)O)ccc1NC(=O)[C@@H](N)Cc1ccc(O)cc1` was tested. Which inhibition did it give?
Its inhibition is “Active”.

For `COc1ccc(C[C@H](N)C(=O)Nc2ccc(C(=O)N[C@@H](Cc3ccc4ccccc4c3)C(=O)O)cc2OCC(C)C)cc1`, which inhibition is on record?
The inhibition was “Active”.

For `CC(C)COc1cc(C(=O)N[C@@H](Cc2ccc3ccccc3c2)C(=O)O)ccc1NC(=O)[C@@H](N)Cc1ccc(Cl)cc1`, which inhibition is on record?
Its inhibition is “inactive”.

`N[C@@H](Cc1ccc(Cl)cc1)C(=O)N1C[C@@H](C(=O)NCCc2c[nH]c3ccccc23)[C@H](C(=O)NCCc2c[nH]c3ccccc23)C1` was tested. Which inhibition did it give?
Its inhibition is “inactive”.

How did the inhibition turn out when `CC(C)COc1cc(C(=O)N[C@@H](Cc2ccc3ccccc3c2)C(=O)O)ccc1NC(=O)CN` was run?
Its inhibition is “inactive”.

How did the inhibition turn out when `C[C@@H](O)[C@H](N)C(=O)Nc1ccc(C(=O)N[C@@H](CCc2ccccc2)C(=O)O)cc1OCc1ccccc1` was run?
The inhibition was “Active”.

How did the inhibition turn out when `CC(C)[C@H](N)C(=O)Nc1ccc(C(=O)N[C@@H](CCc2ccccc2)C(=O)O)cc1OCc1ccccc1` was run?
Its inhibition is “Active”.

Which inhibition does the source give for `N[C@@H](Cc1c[nH]cn1)C(=O)Nc1ccc(C(=O)N[C@@H](CCc2ccccc2)C(=O)O)cc1OCc1ccccc1` here?
Its inhibition is “inactive”.

Which inhibition does the source give for `N[C@@H](CC(=O)O)C(=O)N1C[C@@H](C(=O)NCCc2c[nH]c3ccccc23)[C@H](C(=O)NCCc2c[nH]c3ccccc23)C1` here?
The inhibition was “inactive”.

How did the inhibition turn out when `CC(C)COc1cc(C(=O)N[C@@H](Cc2ccc3ccccc3c2)C(=O)O)ccc1NC(=O)[C@@H](N)C(C)C` was run?
Its inhibition is “inactive”.

`N[C@@H](CCc1ccc(Cl)cc1)C(=O)N1C[C@@H](C(=O)NCCc2c[nH]c3ccccc23)[C@H](C(=O)NCCc2c[nH]c3ccccc23)C1` was tested. Which inhibition did it give?
The inhibition was “inactive”.

Which inhibition does the source give for `CC(C)COc1cc(C(=O)N[C@@H](Cc2ccc3ccccc3c2)C(=O)O)ccc1NC(=O)[C@@H](N)CC(=O)O` here?
Its inhibition is “inactive”.

For `CSCC[C@H](N)C(=O)Nc1ccc(C(=O)N[C@@H](Cc2ccc3ccccc3c2)C(=O)O)cc1OCC(C)C`, which inhibition is on record?
The inhibition was “inactive”.

`N[C@@H](Cc1ccc2ccccc2c1)C(=O)N1C[C@@H](C(=O)NCCc2c[nH]c3ccccc23)[C@H](C(=O)NCCc2c[nH]c3ccccc23)C1` was tested. Which inhibition did it give?
Its inhibition is “inactive”.

How did the inhibition turn out when `NCC(=O)Nc1ccc(C(=O)N[C@@H](CCc2ccccc2)C(=O)O)cc1OCc1ccccc1` was run?
Its inhibition is “Active”.

Which inhibition does the source give for `N[C@@H](CC(=O)O)C(=O)Nc1ccc(C(=O)N[C@@H](CCc2ccccc2)C(=O)O)cc1OCc1ccccc1` here?
The inhibition was “inactive”.

`C[C@@H](O)[C@H](N)C(=O)N1C[C@@H](C(=O)NCCc2c[nH]c3ccccc23)[C@H](C(=O)NCCc2c[nH]c3ccccc23)C1` was tested. Which inhibition did it give?
Its inhibition is “inactive”.

tested on: FGM; assay: Inhibition of importin alpha/beta-mediated nuclear transportation of Alexa555-GST-M9 in human FGM cell nucleus at 500 uM after 30 mins by fluorescence microscopy; format: cell-based
Outline: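 Transportin-dependent import measured the same way in permeabilized FGM cells, with 0.5 μM Alexa555-GST-M9 cargo in place of BSA-NLS. Conditions: 3 mg/ml HeLa cytosol, ATP-regenerating system, 0.2 mM GTP, 1% DMSO, 30 min at 30°C. Positive control was 1 mg/ml WGA. Nuclear cargo fluorescence quantified per nucleus by automated imaging.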

`N[C@@H](Cc1ccc(Cl)cc1)C(=O)Nc1ccc(C(=O)N[C@@H](CCc2ccccc2)C(=O)O)cc1OCc1ccc(Cl)cc1` was tested. Which inhibition did it give?
Its inhibition is “inactive”.

With `NC(=O)C[C@H](N)C(=O)N1C[C@@H](C(=O)NCCc2c[nH]cn2)[C@H](C(=O)NCCc2c[nH]c3ccccc23)C1` as the molecule, how does the inhibition read?
The inhibition was “inactive”.

Which inhibition does the source give for `CC(C)[C@H](N)C(=O)N1C[C@@H](C(=O)NCCCCN)[C@H](C(=O)NCCc2ccc3ccccc3c2)C1` here?
Its inhibition is “inactive”.

With `N[C@@H](Cc1c[nH]c2ccccc12)C(=O)N1C[C@@H](C(=O)NCCc2c[nH]cn2)[C@H](C(=O)NCCc2c[nH]c3ccccc23)C1` as the molecule, how does the inhibition read?
The inhibition was “Active”.
